What all share (type): functional
Test [1] has as its system MCF7. The test is described as follows: Cytotoxicity against human MCF7 cells after 48 hrs by SRB assay. Particulars: MCF7, 48 h. The method, boiled down:
(§1)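 SRB growth-inhibition assay following the NCI screen protocol. Cells were kept adherent in RPMI-1640 with 5% heat-inactivated FBS and 2 mM glutamine at 37 °C under 5% CO2. Plating density was 1.5 × 10^5 cells/mL for MCF-7 and SF-268 and 7.5 × 10^4 cells/mL for NCI-H-460. Cells attached overnight, then received five concentrations (top 100 µM) for 48 h. Cells were fixed in situ, stained with SRB and the bound dye solubilised. GI50 was taken from dose-response curves. Doxorubicin served as positive control.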

The next test relates to NCI-H460. Nature of the test: Cytotoxicity against human NCI-H460 cells after 48 hrs by SRB assay. The conditions noted are these: NCI-H460, 48 h. The method, boiled down: as §1
Another test concerns SF-268. The test is described as follows: Cytotoxicity against human SF268 cells after 48 hrs by SRB assay. The conditions noted are these: SF-268, 48 h. The method, boiled down: as §1
Test [2] concerns MCF7. Nature of the test: Induction of apoptosis in human MCF7 cells assessed as fragmentation of genomic DNA at 22.3 uM after 48 hrs by TUNEL assay. The method, boiled down: (§2)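 MCF-7 cells were seeded at 1.5 × 10^5 cells/mL, grown 24 h at 37°, then exposed continuously for 48 h. Adherent and floating cells were harvested by trypsinisation, cytospun onto slides and fixed in 4% paraformaldehyde for 1 h at room temperature. DNA fragmentation was detected by fluorescein TUNEL with DAPI counterstain under fluorescence microscopy. Apoptotic percentage came from ≥400 cells over ≥5 random fields. Controls were untreated cells and 40 nM doxorubicin.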

Test [3] relates to MCF7. Nature of the test: Induction of apoptosis in human MCF7 cells assessed as fragmentation of genomic DNA at 15.3 uM after 48 hrs by TUNEL assay. The method, boiled down: as §2
For test [4], the system named is MCF7. The test is described as follows: Induction of apoptosis in human MCF7 cells assessed as fragmentation of genomic DNA at 15.5 uM after 48 hrs by TUNEL assay. The method, boiled down: as §2
Test [5] concerns MCF7. The test is described as follows: Induction of apoptosis in human MCF7 cells assessed as fragmentation of genomic DNA at 0.043 uM after 48 hrs by TUNEL assay.
Test [6] concerns MCF7. The test is described as follows: Induction of apoptosis in human MCF7 cells assessed as fragmentation of genomic DNA at 26 uM after 48 hrs by TUNEL assay. The method, boiled down:
as §2

Test [7] deals with MCF7. Nature of the test: Induction of apoptosis in human MCF7 cells assessed as fragmentation of genomic DNA at 19.2 uM after 48 hrs by TUNEL assay. The method, boiled down: as §2
The subject of test [8] is MCF7. Nature of the test: Induction of apoptosis in human MCF7 cells assessed as fragmentation of genomic DNA at 19.4 uM after 48 hrs by TUNEL assay. The method, boiled down:
as §2

Regarding `C/C(=C\CC[C@@H](C)[C@@]1(C)C[C@H]2O[C@]23[C@]1(C)CCC(=O)[C@@]31CC[C@H]2C(C)(C)[C@@H](O)CC[C@@]21C)C(=O)O`, the GI50 with MCF7 [1] was 63.8 µM; with NCI-H460, 68.6 µM; with SF-268, 86.4 µM.
With `COC(=O)/C(C)=C/[C@H](O)C[C@@H](C)[C@]1(C)CC=C2C3=C(CC[C@]21C)[C@@]1(C)CC[C@@H](O)C(C)(C)[C@@H]1CC3` [GARCIHOMBRONANES C], the GI50 with MCF7 [1] turned out to be 22.3 µM; in the test with NCI-H460, 37.9 µM; in the test on SF-268, 38.6 µM. Moreover, the Activity in the test with MCF7 [2] is 17.36%.
For the compound `COC(=O)/C(C)=C/[C@H]1C[C@@H](C)[C@]2(C)[C@@H](C=C3C4=C(CC[C@]32C)[C@@]2(C)CC[C@@H](OC(C)=O)C(C)(C)[C@@H]2CC4)O1`, the GI50 amounted to 15.3 µM with MCF7 [1], 34.4 µM in the test on NCI-H460 and 28.6 µM in the test on SF-268. The Activity in the test on MCF7 [3] turned out to be 23.54%.
`C/C(=C\C=C/[C@@H](C)[C@@]1(C)C[C@H]2O[C@]23[C@]1(C)CCC(=O)[C@@]31CC[C@H]2C(C)(C)[C@@H](O)CC[C@@]21C)C(=O)O`: the results for the GI50 in the test on MCF7 [1], in the test on NCI-H460 and in the test with SF-268 were 69.6 µM, 70.3 µM and 95.7 µM, respectively.
Take `CC(=O)O[C@H]1CC[C@]2(C)C3=CC[C@]4(C)C([C@H](C)CC(=O)C[C@H](C)C(=O)O)=CC[C@@]4(C)[C@@H]3CC[C@H]2C1(C)C`: the GI50 was determined as 15.5 µM in the test on MCF7 [1], 22.1 µM in the test with NCI-H460 and 30.6 µM in the test on SF-268. In addition, in the test on MCF7 [4], the Activity amounted to 5.33%.
Consider `COc1cccc2c1C(=O)c1c(O)c3c(c(O)c1C2=O)C[C@@](O)(C(=O)CO)C[C@@H]3O[C@H]1C[C@H](N)[C@H](O)[C@H](C)O1` [DOXORUBICIN], for which the concentration for 50% growth inhibition (GI50) is 0.043 µM in the test with MCF7 [1], 0.094 µM in the test with NCI-H460 and 0.093 µM with SF-268. The Activity in the test with MCF7 [5] is given as 26.02%.
In the case of `COC(=O)[C@@H](C)CC(=O)C[C@@H](C)C1=CC[C@@]2(C)[C@@H]3CC[C@H]4C(C)(C)[C@@H](O)CC[C@]4(C)C3=CC[C@]12C`, the GI50 in the test with MCF7 [1], in the test on NCI-H460 and with SF-268 was above 100 µM throughout.
Take `COC(=O)/C(C)=C/[C@H](O)C[C@@H](C)[C@]1(C)CC(=O)C2=C3CC[C@H]4C(C)(C)[C@H](O)CC[C@]4(C)[C@H]3CC[C@]21C`: the values for the concentration for 50% growth inhibition (GI50) in the test on MCF7 [1], with NCI-H460 and in the test with SF-268 were 26 µM, 42.7 µM and 44.7 µM, respectively. Further, the Activity with MCF7 [6] was determined as 26.36%.
`COC(=O)/C(C)=C/[C@H]1C[C@@H](C)[C@]2(C)[C@@H](C=C3C4=C(CC[C@]32C)[C@@]2(C)CC[C@@H](O)C(C)(C)[C@@H]2CC4)O1`: the GI50 in the test with MCF7 [1] is 19.2 µM; in the test with NCI-H460 it was 30.4 µM; in the test with SF-268, 29.7 µM. For the same compound, the Activity with MCF7 [7] is given as 2.97%.
For the compound `C[C@H](CC(=O)C[C@H](C)C(=O)O)C1=CC[C@@]2(C)[C@@H]3CC[C@H]4C(C)(C)[C@H](O)CC[C@]4(C)C3=CC[C@]12C`, the Activity with MCF7 [8] stood at 2.34%. For the same compound, the GI50 in the test on MCF7 [1] amounted to 19.4 µM; with NCI-H460, 36.9 µM; with SF-268, 34.8 µM.
